Each structure is given as a SMILES string. Square brackets hold non-standard residues; d marks the D form. Peptide text beside a SMILES is read from it. Sta = CC(C)C[C@H](N)[C@@H](O)CC(=O)O; Nle = CCCC[C@H](N)C(=O)O; βAla = NCCC(=O)O

Series [1] is described as follows: Displacement of 125 I- [Tyr4] from bombesin receptor 1 (unknown origin) assessed as inhibition by radioligand competitive binding assay. More on the design: species or system Homo sapiens.
Series [2] has as its target Gastrin-releasing peptide receptor (Homo sapiens, UniProt P30550). The experiment in a line: Displacement of 125 I- [Tyr4] from bombesin receptor 2 (unknown origin) assessed as inhibition by radioligand competitive binding assay.
Series [3] has as its target T1, Bombesin receptor subtype-3 (Homo sapiens, UniProt P32247).
T1 sequence (P32247 whole entry): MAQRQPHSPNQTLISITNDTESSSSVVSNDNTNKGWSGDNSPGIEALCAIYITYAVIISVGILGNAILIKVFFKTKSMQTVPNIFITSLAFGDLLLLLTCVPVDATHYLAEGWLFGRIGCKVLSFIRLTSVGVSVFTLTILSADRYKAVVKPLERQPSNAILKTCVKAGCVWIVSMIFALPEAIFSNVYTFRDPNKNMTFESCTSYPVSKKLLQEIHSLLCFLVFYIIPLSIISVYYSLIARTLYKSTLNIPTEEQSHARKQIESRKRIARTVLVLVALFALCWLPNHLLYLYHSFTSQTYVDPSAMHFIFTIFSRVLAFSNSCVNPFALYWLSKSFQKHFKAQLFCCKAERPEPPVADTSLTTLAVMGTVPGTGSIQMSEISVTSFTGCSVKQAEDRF
The experiment in a line: Displacement of 125 I- [Tyr4] from bombesin receptor 3 (unknown origin) assessed as inhibition by radioligand competitive binding assay.

Series [4] in a line: Cytotoxicity against human PC-3 cells assessed as inhibition of cell growth incubated for 72 hrs by CellTiter 96 aqueous assay. It counts as toxicity, cell-based. Put shortly: (§1)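 PC-3 or MDA-MB-231 cells were treated the day after seeding with serial dilutions, from 2000 nM for conjugates and 100 nM for MMAE, for 72 h. Then the assay was stopped, or run 72 h more after a medium change (single) or re-treatment (double). Controls got 0.05 % DMSO. Read-out was MTS absorbance at 490 nm after 90 min. IC50 by non-linear regression; ≥2 experiments, triplicates.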

Series [5] is described as follows: Cytotoxicity against human cells MDA-MB-231 assessed as inhibition of cell growth incubated for 72 hrs by CellTiter 96 aqueous assay. It counts as toxicity, cell-based. As to conditions: MDA-MB-231 cells. Put shortly:
as §1

Series [6] in a line: Cytotoxicity against human PC-3 cells assessed as inhibition of cell growth incubated with compound for 72 hrs followed by further incubated for 72 hrs (single treatment) by CellTiter 96 aqueous assay. It counts as toxicity, cell-based. Put shortly: as §1
The nature of series [7]: Cytotoxicity against human PC-3 cells assessed as inhibition of cell growth incubated for 72 hrs and followed by treated with compound continued incubation for further 72 hrs (double treatment) after retreatment of compound by CellTiter 96 aqueous assay. It counts as toxicity, cell-based. Summed up:
as §1

Series [8] is described as follows: Cytotoxicity against human MDA-MB-231 cells assessed as inhibition of cell growth incubated with compound for 72 hrs followed by further incubated for 72 hrs (single treatment) by CellTiter 96 aqueous assay. It counts as toxicity, cell-based. Put shortly:
as §1

The nature of series [9]: Cytotoxicity against human MDA-MB-231 cells assessed as inhibition of cell growth incubated for 72 hrs and followed by treated with compound continued incubation for further 72 hrs (double treatment) after retreatment of compound by CellTiter 96 aqueous assay. It counts as toxicity, cell-based. Summed up:
as §1

Chain of Gastrin-releasing peptide receptor (P30550 whole entry): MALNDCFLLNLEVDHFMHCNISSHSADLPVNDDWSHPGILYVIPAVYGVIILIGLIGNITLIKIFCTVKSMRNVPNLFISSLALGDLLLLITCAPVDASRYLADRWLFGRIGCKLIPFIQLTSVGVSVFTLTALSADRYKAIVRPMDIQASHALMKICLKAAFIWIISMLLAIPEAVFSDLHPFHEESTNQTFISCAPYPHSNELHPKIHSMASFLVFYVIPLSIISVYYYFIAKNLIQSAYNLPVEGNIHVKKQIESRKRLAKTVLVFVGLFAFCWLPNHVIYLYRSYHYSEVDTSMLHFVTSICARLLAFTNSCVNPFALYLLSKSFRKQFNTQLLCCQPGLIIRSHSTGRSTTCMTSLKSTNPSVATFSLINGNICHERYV

By IC50 is commonly meant the concentration that gives 50% inhibition. With `CCCC[C@H](NC(=O)C[C@H](O)[C@H](CC(C)C)NC(=O)[C@H](Cc1c[nH]cn1)NC(=O)CCNC(=O)[C@@H](NC(=O)[C@H](C)NC(=O)[C@H](Cc1c[nH]c2ccccc12)NC(=O)[C@H](CCC(N)=O)NC(=O)[C@@H](Cc1ccccc1)NC(C)=O)C(C)C)C(=O)N[C@@H](CS)C(N)=O`, the IC50 in series [1] is greater than 10 µM; in series [2] it was greater than 10 µM; in [3] it was greater than 1 µM.
Regarding `CC(=O)N[C@H](Cc1ccccc1)C(=O)N[C@@H](CCC(N)=O)C(=O)N[C@@H](Cc1c[nH]c2ccccc12)C(=O)N[C@@H](C)C(=O)N[C@H](C(=O)NCC(=O)N[C@@H](Cc1c[nH]cn1)C(=O)N[C@@H](CC(C)C)[C@@H](O)CC(=O)N[C@@H](CC(C)C)C(N)=O)C(C)C`, the half-inhibitory concentration (IC50) in [1] was greater than 10 µM; in [3], 0.00111 µM.
Regarding `CC(=O)N[C@@H](CS)C(=O)N[C@H](Cc1ccccc1)C(=O)N[C@@H](CCC(N)=O)C(=O)N[C@@H](Cc1c[nH]c2ccccc12)C(=O)N[C@@H](C)C(=O)N[C@H](C(=O)NCCC(=O)N[C@@H](Cc1c[nH]cn1)C(=O)N[C@@H](CC(C)C)[C@@H](O)CC(=O)N[C@@H](CC(C)C)C(N)=O)C(C)C`, the figures for the IC50 in [1], in series [2] and in [3] were greater than 10 µM, 5.29 µM and 5.25 µM, respectively.
The matching figures for `CCCC[C@H](NC(=O)C[C@H](O)[C@H](CC(C)C)NC(=O)[C@H](Cc1c[nH]cn1)NC(=O)CN(C)C(=O)[C@@H](NC(=O)[C@H](C)NC(=O)[C@H](Cc1c[nH]c2ccccc12)NC(=O)[C@H](CCC(N)=O)NC(=O)[C@@H](Cc1ccccc1)NC(C)=O)C(C)C)C(=O)N[C@@H](CS)C(N)=O`: greater than 10 µM, greater than 10 µM and greater than 1 µM.
The matching figures for `CC(=O)N[C@@H](CS)C(=O)N[C@H](C(=O)N[C@@H](CC(C)C)[C@@H](O)CC(=O)N[C@H](Cc1ccccc1)C(=O)N[C@H](CCC(N)=O)C(=O)NCC(=O)N[C@@H](CC(C)C)C(=O)N[C@@H](C)C(=O)N[C@@H](Cc1c[nH]c2ccccc12)C(=O)N[C@@H](Cc1c[nH]cn1)C(N)=O)C(C)C`: greater than 10 µM, 4.75 µM and greater than 10 µM.
Take `CCCC[C@H](NC(=O)C[C@H](O)[C@H](CC(C)C)NC(=O)[C@H](Cc1c[nH]cn1)NC(=O)CCNC(=O)[C@@H](NC(=O)[C@H](C)NC(=O)[C@H](Cc1c[nH]c2ccccc12)NC(=O)[C@H](CCC(N)=O)NC(=O)[C@@H](Cc1ccccc1)NC(=O)[C@H](CSC1CC(=O)N(CCCCCC(=O)N[C@H](C(=O)N[C@@H](CCCNC(N)=O)C(=O)Nc2ccc(COC(=O)N(C)[C@H](C(=O)N[C@H](C(=O)N(C)[C@@H]([C@@H](C)CC)[C@@H](CC(=O)N3CCC[C@H]3[C@H](OC)[C@@H](C)C(=O)N[C@H](C)[C@@H](O)c3ccccc3)OC)C(C)C)C(C)C)cc2)C(C)C)C1=O)NC(C)=O)C(C)C)C(N)=O` (stereo partly specified): the IC50 at 72 h in series [4] worked out at 0.852 µM; in [5], 1.28 µM. For the same molecule, the IC50 at 144 h turned out to be 0.132 µM in [6], 0.121 µM in series [7], 0.218 µM in series [8] and 0.176 µM in [9].
On to `CCCC[C@H](NC(=O)C[C@H](O)[C@H](CC(C)C)NC(=O)[C@H](Cc1c[nH]cn1)NC(=O)CNC(=O)[C@@H](NC(=O)[C@H](C)NC(=O)[C@H](Cc1c[nH]c2ccccc12)NC(=O)[C@H](CCC(N)=O)NC(=O)[C@@H](Cc1ccccc1)NC(C)=O)C(C)C)C(=O)N[C@@H](CS)C(N)=O`, for which the IC50 in series [1], in [2] and in series [3] was greater than 10 µM each time.
Turning to `CCCC[C@H](NC(=O)C[C@H](O)[C@H](CC(C)C)NC(=O)[C@H](Cc1c[nH]cn1)NC(=O)CCNC(=O)[C@@H](NC(=O)[C@H](C)NC(=O)[C@H](Cc1c[nH]c2ccccc12)NC(=O)[C@H](CCC(N)=O)NC(=O)[C@@H](Cc1ccccc1)NC(C)=O)C(C)C)C(N)=O` (Ac-[dF]QWAV[βAla]H[Sta][Nle]-NH2), the IC50 in series [1], in series [2] and in series [3] was greater than 10 µM in each case.

Values taken from ChEMBL document CHEMBL6071141, “In vitro and in vivo evaluation of Bombesin-MMAE conjugates for targeted tumour therapy” (Eur J Med Chem, 2024).
